What all share (assay type): functional, cell-based
The target of experiment [1] is T1, Neuropeptide S receptor (Mus musculus) (UniProt Q8BZP8).
T1 sequence (whole entry): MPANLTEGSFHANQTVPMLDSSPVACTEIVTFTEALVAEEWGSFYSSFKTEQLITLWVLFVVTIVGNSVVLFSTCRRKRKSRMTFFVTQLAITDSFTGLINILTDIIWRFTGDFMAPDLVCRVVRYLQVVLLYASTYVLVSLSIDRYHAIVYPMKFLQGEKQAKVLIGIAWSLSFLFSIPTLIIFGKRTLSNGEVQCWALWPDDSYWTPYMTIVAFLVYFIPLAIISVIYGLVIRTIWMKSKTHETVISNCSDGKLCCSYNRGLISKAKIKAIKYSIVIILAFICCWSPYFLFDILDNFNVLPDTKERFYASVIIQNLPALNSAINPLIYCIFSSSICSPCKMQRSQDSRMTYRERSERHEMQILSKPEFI
The experiment can be described thus: Agonist activity at mouse recombinant NPS receptor expressed in HEK293 cells assessed as intracellular calcium mobilization at 10 umol.

The target of experiment [2] is T2, Neuropeptide S receptor (Mus musculus, UniProt Q8BZP8).
T2 sequence (Q8BZP8 whole entry): T1 sequence (whole entry)
The experiment can be described thus: Agonist activity at mouse recombinant NPS receptor expressed in HEK293 cells assessed as intracellular calcium mobilization. Summed up: (§1)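 HEK293 cells stably expressing mouse NPSR, kept in DMEM with 10% FBS, 2 mM L-glutamine and hygromycin (100 mg/L), were seeded at 50 000 cells/well. Next day they were loaded with Fluo-4 AM (3 µmol), probenecid (2.5 mmol) and 0.01% pluronic acid for 30 min at 37 °C. Agonist dilutions in HBSS/HEPES with 0.02% BSA were added, and FlexStation II fluorescence was read at 22 °C.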
Background: Calcium flux is commonly read through the fluorescence of an indicator in the cells.

The target of experiment [3] is T1, Neuropeptide S receptor (Mus musculus). In words: Agonist activity at mouse recombinant NPS receptor expressed in HEK293 cells assessed as intracellular calcium mobilization relative to baseline. In a few lines: as §1

pEC50: −log10 of the molar value. Non-standard residues stand in square brackets, D forms with d. Residues, ends and D or L forms follow the SMILES beside them. Phe(4-NO2) = N[C@@H](Cc1ccc([N+](=O)[O-])cc1)C(=O)O; Dip = N[C@H](C(=O)O)C(c1ccccc1)c1ccccc1; Phe(4-Me) = Cc1ccc(C[C@H](N)C(=O)O)cc1; 2Nal = N[C@@H](Cc1ccc2ccccc2c1)C(=O)O; hPhe = N[C@@H](CCc1ccccc1)C(=O)O; Tic = O=C(O)[C@@H]1Cc2ccccc2CN1; β3hF = N[C@H](CC(=O)O)Cc1ccccc1; Phg = N[C@H](C(=O)O)c1ccccc1

Experimental findings from ChEMBL document CHEMBL1140728, “Synthesis and biological activity of human neuropeptide S analogues modified in position 2” (J Med Chem, 2008) are described below.

As for `CSCC[C@H](NC(=O)CNC(=O)[C@@H](NC(=O)CNC(=O)[C@@H](NC(=O)CNC(=O)[C@H](CC(N)=O)NC(=O)[C@H](CCCNC(=N)N)NC(=O)[C@@H](NC(=O)[C@@H](N)CO)C(c1ccccc1)c1ccccc1)C(C)C)[C@@H](C)O)C(=O)N[C@@H](CCCCN)C(=O)N[C@@H](CCCCN)C(=O)N[C@H](C(=O)N[C@@H](CO)C(=O)N[C@@H](Cc1ccccc1)C(=O)N[C@@H](CCC(N)=O)C(=O)N[C@@H](CCCNC(=N)N)C(=O)N[C@@H](C)C(=O)N[C@@H](CCCCN)C(=O)N[C@@H](CO)C(=O)O)[C@@H](C)O` (H-S[Dip]RNGVGTGMKKTSFQRAKS-OH), the Activity in experiment [1] was 130%.

`CSCC[C@H](NC(=O)CNC(=O)[C@@H](NC(=O)CNC(=O)[C@@H](NC(=O)CNC(=O)[C@H](CC(N)=O)NC(=O)[C@H](CCCNC(=N)N)NC(=O)[C@H](Cc1ccc(C)cc1)NC(=O)[C@@H](N)CO)C(C)C)[C@@H](C)O)C(=O)N[C@@H](CCCCN)C(=O)N[C@@H](CCCCN)C(=O)N[C@H](C(=O)N[C@@H](CO)C(=O)N[C@@H](Cc1ccccc1)C(=O)N[C@@H](CCC(N)=O)C(=O)N[C@@H](CCCNC(=N)N)C(=O)N[C@@H](C)C(=O)N[C@@H](CCCCN)C(=O)N[C@@H](CO)C(=O)O)[C@@H](C)O` (H-S[Phe(4-Me)]RNGVGTGMKKTSFQRAKS-OH): the negative-log EC50 (pEC50) in experiment [2] was 9.17. In experiment [3], the maximal response (Emax) was 317%.

For the compound `CSCC[C@H](NC(=O)CNC(=O)[C@@H](NC(=O)CNC(=O)[C@@H](NC(=O)CNC(=O)[C@H](CC(N)=O)NC(=O)[C@H](CCCNC(=N)N)NC(=O)[C@H](Cc1ccc([N+](=O)[O-])cc1)NC(=O)[C@@H](N)CO)C(C)C)[C@@H](C)O)C(=O)N[C@@H](CCCCN)C(=O)N[C@@H](CCCCN)C(=O)N[C@H](C(=O)N[C@@H](CO)C(=O)N[C@@H](Cc1ccccc1)C(=O)N[C@@H](CCC(N)=O)C(=O)N[C@@H](CCCNC(=N)N)C(=O)N[C@@H](C)C(=O)N[C@@H](CCCCN)C(=O)N[C@@H](CO)C(=O)O)[C@@H](C)O` (H-S[Phe(4-NO2)]RNGVGTGMKKTSFQRAKS-OH), the pEC50 in experiment [2] was 8.44. Also, the maximum response (Emax) in experiment [3] turned out to be 290%.

`CSCC[C@H](NC(=O)CNC(=O)[C@@H](NC(=O)CNC(=O)[C@@H](NC(=O)CNC(=O)[C@H](CC(N)=O)NC(=O)[C@H](CCCNC(=N)N)NC(=O)[C@@H](NC(=O)[C@@H](N)CO)c1ccccc1)C(C)C)[C@@H](C)O)C(=O)N[C@@H](CCCCN)C(=O)N[C@@H](CCCCN)C(=O)N[C@H](C(=O)N[C@@H](CO)C(=O)N[C@@H](Cc1ccccc1)C(=O)N[C@@H](CCC(N)=O)C(=O)N[C@@H](CCCNC(=N)N)C(=O)N[C@@H](C)C(=O)N[C@@H](CCCCN)C(=O)N[C@@H](CO)C(=O)O)[C@@H](C)O` (H-S[Phg]RNGVGTGMKKTSFQRAKS-OH): in experiment [1], the Activity turned out to be 141%.

With `CSCC[C@H](NC(=O)CNC(=O)[C@@H](NC(=O)CNC(=O)[C@@H](NC(=O)CNC(=O)[C@H](CC(N)=O)NC(=O)[C@H](CCCNC(=N)N)NC(=O)[C@@H]1Cc2ccccc2CN1C(=O)[C@@H](N)CO)C(C)C)[C@@H](C)O)C(=O)N[C@@H](CCCCN)C(=O)N[C@@H](CCCCN)C(=O)N[C@H](C(=O)N[C@@H](CO)C(=O)N[C@@H](Cc1ccccc1)C(=O)N[C@@H](CCC(N)=O)C(=O)N[C@@H](CCCNC(=N)N)C(=O)N[C@@H](C)C(=O)N[C@@H](CCCCN)C(=O)N[C@@H](CO)C(=O)O)[C@@H](C)O` (H-S[Tic]RNGVGTGMKKTSFQRAKS-OH), the pEC50 in experiment [2] was 8.09. Moreover, the Emax in experiment [3] stood at 244%.

For the compound `CSCC[C@H](NC(=O)CNC(=O)[C@@H](NC(=O)CNC(=O)[C@@H](NC(=O)CNC(=O)[C@H](CC(N)=O)NC(=O)[C@H](CCCNC(=N)N)NC(=O)[C@H](CCc1ccccc1)NC(=O)[C@@H](N)CO)C(C)C)[C@@H](C)O)C(=O)N[C@@H](CCCCN)C(=O)N[C@@H](CCCCN)C(=O)N[C@H](C(=O)N[C@@H](CO)C(=O)N[C@@H](Cc1ccccc1)C(=O)N[C@@H](CCC(N)=O)C(=O)N[C@@H](CCCNC(=N)N)C(=O)N[C@@H](C)C(=O)N[C@@H](CCCCN)C(=O)N[C@@H](CO)C(=O)O)[C@@H](C)O` (H-S[hPhe]RNGVGTGMKKTSFQRAKS-OH), the negative logarithm of the EC50 (pEC50) in experiment [2] was 8.38. Moreover, the Emax in experiment [3] turned out to be 216%.

For the compound `CSCC[C@H](NC(=O)CNC(=O)[C@@H](NC(=O)CNC(=O)[C@@H](NC(=O)CNC(=O)[C@H](CC(N)=O)NC(=O)[C@H](CCCNC(=N)N)NC(=O)C[C@H](Cc1ccccc1)NC(=O)[C@@H](N)CO)C(C)C)[C@@H](C)O)C(=O)N[C@@H](CCCCN)C(=O)N[C@@H](CCCCN)C(=O)N[C@H](C(=O)N[C@@H](CO)C(=O)N[C@@H](Cc1ccccc1)C(=O)N[C@@H](CCC(N)=O)C(=O)N[C@@H](CCCNC(=N)N)C(=O)N[C@@H](C)C(=O)N[C@@H](CCCCN)C(=O)N[C@@H](CO)C(=O)O)[C@@H](C)O` (H-S[β3hF]RNGVGTGMKKTSFQRAKS-OH), in experiment [1], the Activity came to 177%.

`CSCC[C@H](NC(=O)CNC(=O)[C@@H](NC(=O)CNC(=O)[C@@H](NC(=O)CNC(=O)[C@H](CC(N)=O)NC(=O)[C@H](CCCNC(=N)N)NC(=O)[C@H](Cc1ccc2ccccc2c1)NC(=O)[C@@H](N)CO)C(C)C)[C@@H](C)O)C(=O)N[C@@H](CCCCN)C(=O)N[C@@H](CCCCN)C(=O)N[C@H](C(=O)N[C@@H](CO)C(=O)N[C@@H](Cc1ccccc1)C(=O)N[C@@H](CCC(N)=O)C(=O)N[C@@H](CCCNC(=N)N)C(=O)N[C@@H](C)C(=O)N[C@@H](CCCCN)C(=O)N[C@@H](CO)C(=O)O)[C@@H](C)O` [[2Nal2]hNPS] (H-S[2Nal]RNGVGTGMKKTSFQRAKS-OH): in experiment [2], the pEC50 was 8.66. The maximum response (Emax) in experiment [3] came to 213%.

For the compound H-SDRNGVGTGMKKTSFQRAKS-OH, in experiment [1], the Activity amounted to 39%.

With H-SERNGVGTGMKKTSFQRAKS-OH, the Activity in experiment [1] turned out to be 170%.

Take “H-SFRNGVGTGMKKTSFQRAKS-OH [NEUROPEPTIDE S]”: the pEC50 in experiment [2] is 8.96. For the same compound, the maximal effect (Emax) in experiment [3] is 270%.

Take H-SHRNGVGTGMKKTSFQRAKS-OH: the negative logarithm of the EC50 (pEC50) in experiment [2] is 6.88. Also, the Emax in experiment [3] was found to be 288%.

On to H-SKRNGVGTGMKKTSFQRAKS-OH, for which, in experiment [1], the Activity was determined as 103%.

Regarding H-SLRNGVGTGMKKTSFQRAKS-OH, the pEC50 in experiment [2] is 8.08. Besides, in experiment [3], the Emax was determined as 282%.

For the compound H-SNRNGVGTGMKKTSFQRAKS-OH, in experiment [1], the Activity stood at 49%.

With H-SQRNGVGTGMKKTSFQRAKS-OH, in experiment [1], the Activity came to 54%.

With H-STRNGVGTGMKKTSFQRAKS-OH, the Activity in experiment [1] was 114%.

Turning to H-SWRNGVGTGMKKTSFQRAKS-OH, the negative logarithm of the EC50 (pEC50) in experiment [2] is 8.65. Moreover, the maximum response (Emax) in experiment [3] came to 323%.

Take H-SYRNGVGTGMKKTSFQRAKS-OH: the pEC50 in experiment [2] is 8.63. Also, the Emax in experiment [3] amounted to 312%.

By pEC50 is commonly meant −log10 of the EC50, conventionally taken in molar units. As a reminder, the Emax is the size of the effect at its maximum, as opposed to the concentration needed.
